Published values of several laboratories.
Compare with care: the assays were run in different laboratories.

Structure (SMILES) | tested on | test | system | setting | measurement | value
CC(C)(C)NC(=O)N[C@H](C(=O)N1C[C@H]2[C@@H]([C@H]1C(=O)NC(CC1CCC1)C(=O)C(N)=O)C2(C)C)C(C)(C)C (some centres unmarked) | HCT-8 | cell growth or viability, neutral red | – | 48 h | CC50 | > 100 µM
CCCC[C@@H]1NC(=O)[C@H](Cc2ccc(O)cc2)NC(=O)[C@@H]2CCCN2C(=O)[C@H](CC(=O)O)NC(=O)[C@H](C)NC(=O)[C@H](Cc2ccccc2)NC(=O)[C@@H]2CSCCC(=O)N3CN(CN(C3)C(=O)CCSC[C@@H](C(=O)N[C@@H](CNC(=O)CCOCCOCCOCCOCCOCCn3cc(CCC(=O)N[C@H]4CSCCC(=O)N5CN6CN(C5)C(=O)CCSC[C@H](NC(=O)[C@@H](CC(=O)O)NC(=O)[C@H](Cc5cccc7ccccc57)NC(=O)[C@@H]5CCCN5C4=O)C(=O)N[C@@H](CCSC)C(=O)N[C@@H](CCCCNC(=N)N)C(=O)N[C@@H](CC(=O)O)C(=O)N[C@@H](Cc4c[nH]c5ccccc45)C(=O)N[C@@H](CO)C(=O)N[C@@H]([C@@H](C)O)C(=O)N4CCC[C@H]4C(=O)N4C[C@H](O)C[C@H]4C(=O)N[C@@H](Cc4c[nH]c5ccccc45)C(=O)N[C@H](C(N)=O)CSCCC6=O)nn3)C(N)=O)NC1=O)C(=O)CCSC[C@H](NC(C)=O)C(=O)N[C@@H](CC(C)(C)C)C(=O)N1CCC[C@H]1C(=O)N[C@@H](CCC(=O)O)C(=O)N[C@H](C)C(=O)N1CCC[C@H]1C(=O)N[C@@H](Cc1ccc(O)cc1)C(=O)N2 | – | – | rat, plasma | intravenous, 2 mg/kg | clearance | 16 mL/min/kg
NC(=O)c1ncn([C@@H]2O[C@H](CO)[C@@H](O)[C@H]2O)n1 | HeLa | cell growth or viability, MTS | – | – | CC50 | > 250 µM
CC[C@H](C)[C@H](N)C(=O)N[C@@H](CC(N)=O)C(=O)N[C@@H](CC(C)C)C(=O)N[C@@H](CCCCN)C(=O)N[C@@H](C)C(=O)N[C@@H](CC(C)C)C(=O)N[C@@H](C)C(=O)N[C@@H](C)C(=O)N[C@@H](CC(C)C)C(=O)N[C@@H](C)C(=O)N[C@@H](CCCCN)C(=O)N[C@@H](CCCCN)C(=O)N[C@H](C(=O)N[C@@H](CC(C)C)C(N)=O)[C@@H](C)CC | – | haemolysis | human | 100 µM | haemolysis | ≤ 15%
CCCCCCCCCCOc1cc2c(O)c(C(=O)OCC)cnc2cc1OCC | HeLa | cell growth or viability | – | 72 h | IC50 | > 100 µM
Nc1ncnc2c1ncn2C[C@H](O)CO | HeLa | cell growth or viability, MTS | – | – | CC50 | > 250 µM
CCCC[C@@H]1NC(=O)[C@H](Cc2ccc(O)cc2)NC(=O)[C@@H]2CCCN2C(=O)[C@H](CC(=O)O)NC(=O)[C@H](C)NC(=O)[C@H](Cc2ccccc2)NC(=O)[C@@H]2CSCCC(=O)N3CN(CN(C3)C(=O)CCSC[C@H](NC(C)=O)C(=O)N[C@@H](CC(C)(C)C)C(=O)N3CCC[C@H]3C(=O)N[C@@H](CCC(=O)O)C(=O)N[C@H](CCCCNC(=O)CCc3cn(CCOCCOCCOCCN(CCOCCOCCOCCC(=O)N[C@H]4CSCCC(=O)N5CN6CN(C5)C(=O)CCSC[C@H](NC(=O)[C@@H](CC(=O)O)NC(=O)[C@H](Cc5cccc7ccccc57)NC(=O)[C@@H]5CCCN5C4=O)C(=O)N[C@@H](CCSC)C(=O)N[C@@H](CCCCNC(=N)N)C(=O)N[C@@H](CC(=O)O)C(=O)N[C@@H](Cc4c[nH]c5ccccc45)C(=O)N[C@@H](CO)C(=O)N[C@@H]([C@@H](C)O)C(=O)N4CCC[C@H]4C(=O)N4C[C@H](O)C[C@H]4C(=O)N[C@@H](Cc4c[nH]c5ccccc45)C(=O)N[C@H](C(N)=O)CSCCC6=O)CCOCCOCCOCCn4cc(CCC(=O)NCCCC[C@H]5NC(=O)[C@H](CCC(=O)O)NC(=O)[C@@H]6CCCN6C(=O)[C@H](CC(C)(C)C)NC(=O)[C@@H](NC(C)=O)CSCCC(=O)N6CN7CN(C6)C(=O)CCSC[C@H](NC(=O)[C@H](Cc6ccc(O)cc6)NC(=O)[C@@H]6CCCN6C5=O)C(=O)N[C@@H](Cc5ccccc5)C(=O)N[C@@H](C)C(=O)N[C@@H](CC(=O)O)C(=O)N5CCC[C@H]5C(=O)N[C@@H](Cc5ccc(O)cc5)C(=O)N[C@@H](CCCC)C(=O)N[C@H](C(N)=O)CSCCC7=O)nn4)nn3)C(=O)N3CCC[C@H]3C(=O)N[C@@H](Cc3ccc(O)cc3)C(=O)N2)C(=O)CCSC[C@@H](C(N)=O)NC1=O | – | – | rat, plasma | intravenous, 2 mg/kg | clearance | 13 mL/min/kg
COc1cc(Br)c(C=NNc2nc(-c3ccc(F)cc3)cs2)cc1OC | – | haemolysis | human | 10 µM, 30 min, pH 7.4 | haemolysis | 3.06%
[2H]C([2H])([2H])n1cc2cc(Nc3nc(=O)n(Cc4ncn(C)n4)c(=O)n3Cc3cc(F)c(F)cc3F)c(Cl)cc2n1 | – | – | male Sprague-Dawley rat, plasma | intravenous, 5 mg/kg | clearance | 1.03 mL/min/kg
CN[C@H](CC(C)C)C(=O)N[C@H]1C(=O)N[C@@H](CC(N)=O)C(=O)N[C@H]2C(=O)N[C@H]3C(=O)N[C@H](C(=O)N[C@H](C(=O)O)c4cc(O)cc(O)c4-c4cc3ccc4O)[C@H](O)c3ccc(c(Cl)c3)Oc3cc2cc(c3O[C@@H]2O[C@H](CO)[C@@H](O)[C@H](O)[C@H]2O[C@H]2C[C@](C)(N)[C@H](O)[C@H](C)O2)Oc2ccc(cc2Cl)[C@H]1O | – | haemolysis | human | 200 µM, 1 h, pH 7.2 | haemolysis | ≤ 1%
Cc1nc(Nc2ccc(NC(=O)c3ccco3)cc2)cc(-n2cccn2)n1 | HeLa | cell growth or viability, MTS | – | – | CC50 | > 100 µM
